CSC inhib – cancer stem cell inhibition; cancer stem cell-like cells viability, luminescence; inhibition, % at 7.5 µM; 300,000 compounds, 1.1% hits; in the data active = inhibition above about 75%; inconclusive = no clear call, values can overlap the other calls; tested in HMLE shEcad cells
UPR CHOP act – activators of apoptotic arm of unfolded protein response (CHOP) | 330,000 compounds, 0.34% hits | activation, % at 10 µM | AID 449763 | CHO-CHOP luciferase reporter, UPR activation, luminescence; percent of tunicamycin response over DMSO baseline;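 active = at 10 µM dose, activation of 40% or more, normalized to positive control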
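Assay system: CHO cells with stable CHOP pathway luciferase reporter; Buffer or medium: F12 plus 10% serum; Times: 16-18 h cell attachment, then 6 h compound exposure, 37 °C; Signal: luciferase luminescence; Read-out basis: percent activation relative to tunicamycin control; Control set: tunicamycin high control, DMSO low control.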
Mdm2-MdmX inh – disrupts the human Mdm2-MdmX interaction; O15151+Q00987; SaOS-2 split-luciferase Mdm2/MdmX complementation, luminescence; inhibition, % at 8 µM; 330,000 compounds, 3% hits;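 active = inhibition of at least 50% at 8 µM in the primary screen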
Target sequence (O15151 whole entry, looked up): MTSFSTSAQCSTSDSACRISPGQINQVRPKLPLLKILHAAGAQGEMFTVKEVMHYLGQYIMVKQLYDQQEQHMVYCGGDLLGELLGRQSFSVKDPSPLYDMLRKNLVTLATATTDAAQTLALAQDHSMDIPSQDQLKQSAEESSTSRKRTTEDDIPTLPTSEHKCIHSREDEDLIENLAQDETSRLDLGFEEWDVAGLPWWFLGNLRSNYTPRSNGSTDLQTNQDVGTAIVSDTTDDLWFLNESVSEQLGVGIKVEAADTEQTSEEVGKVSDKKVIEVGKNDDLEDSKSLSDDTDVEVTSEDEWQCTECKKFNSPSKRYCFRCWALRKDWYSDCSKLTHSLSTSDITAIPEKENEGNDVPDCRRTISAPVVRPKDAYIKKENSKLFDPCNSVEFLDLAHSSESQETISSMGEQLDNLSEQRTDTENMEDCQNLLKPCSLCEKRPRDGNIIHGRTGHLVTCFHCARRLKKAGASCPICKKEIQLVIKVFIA
Target sequence (Q00987 whole entry, looked up): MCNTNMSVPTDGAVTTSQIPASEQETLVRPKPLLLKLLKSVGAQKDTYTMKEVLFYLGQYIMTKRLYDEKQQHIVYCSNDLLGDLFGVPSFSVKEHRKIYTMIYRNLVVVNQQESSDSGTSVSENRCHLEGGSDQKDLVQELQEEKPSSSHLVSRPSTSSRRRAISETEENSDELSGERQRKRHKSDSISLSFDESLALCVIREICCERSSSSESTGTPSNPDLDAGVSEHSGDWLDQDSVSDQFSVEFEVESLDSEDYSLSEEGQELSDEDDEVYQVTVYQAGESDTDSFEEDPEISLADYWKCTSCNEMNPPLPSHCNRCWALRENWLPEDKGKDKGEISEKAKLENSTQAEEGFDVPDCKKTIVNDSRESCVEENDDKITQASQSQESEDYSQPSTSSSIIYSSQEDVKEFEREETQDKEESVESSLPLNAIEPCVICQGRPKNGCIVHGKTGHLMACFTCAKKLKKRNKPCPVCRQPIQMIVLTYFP
T cruzi repl – T. cruzi replication inhibition | T. cruzi beta-gal in NIH3T3, luminescence, 90 h | inhibition, % (no concentration beside the values) | 300,000 compounds, 1.4% hits | AID 1885;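 active = mean inhibition across valid replicates above about 55%, limit read from the data; inconclusive = mean below that limit but half or more replicates reach it; inactive = mean below it, under half of replicates reach it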;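 also: signal also drops with host cell toxicity which is not excluded here; higher percent means less beta-gal luminescence so fewer parasites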
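Assay system: NIH/3T3 fibroblasts plus reporter T. cruzi. Amount: NIH/3T3 cells, 5,000 per well. Buffer or medium: DMEM, 2% fetal bovine serum. Doses: compound pinned at 50 nL/well, DMSO. Schedule: ≥90 h infection period, 3 h prior cell attachment. Signal: luminescent β-galactosidase signal after 60 min lysis. Read-out: parasite load inhibition, %.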
Beta cell apopt – beta cell apoptosis inhibition; protection from apoptosis, % (no concentration beside the values); AID 435005; 300,000 compounds, 0.8% hits; INS-1E cytokine-induced death, ATP luminescence, 48 h; percent of positive-control rescue, neutral wells zero;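 active = Every replicate reaches about 75%, or at least half do and their mean reaches it too, limit read from the data; inconclusive = At least half of replicates reach the limit but their mean does not; inactive = Under half of replicates reach the limit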;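 also: higher means more ATP so stronger rescue from cytokine killing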
UPR XBP1 act – activators of adaptive arm of unfolded protein response (XBP1); CHO-XBP1 luciferase reporter, IRE1-XBP1 UPR activation, luminescence; percent of tunicamycin response, DMSO as zero; activation, % at 20 µM; 330,000 compounds, 0.33% hits; AID 463104;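 active = versus positive control, 20 µM dose yields 30% or more activation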
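Material – CHO cell line with stable XBP1 luciferase reporter · Buffer or medium – F12 plus 10% FBS · Compound – single point, 20 µM final compound, 1% DMSO · Schedule – 16-18 h cell attachment at 37 °C, then 6 h compound exposure · Signal – Steady-Glo luminescence read · Benchmarks – high control tunicamycin 10 µg/mL final, low control DMSO vehicle only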
Mdm2 MdmX conf – confirmation of human Mdm2/MdmX interaction inhibitors | shares compounds with Mdm2-MdmX inh | Mdm2-MdmX binding, luminescent assay | inhibition, % at 8 µM | 10,000 compounds, 55% hits | AID 489028; in the data active = inhibition above about 40%
Full FLuc ctr – counter-screen for Mdm2/MdmX inhibitors: full-length luciferase | shares compounds with Mdm2-MdmX inh | SaOS-2 full-length luciferase counterscreen, luminescence | inhibition, % at 8 µM | 6,200 compounds, 77% hits | AID 504607;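 active = mean inhibition at 8 µM reaching about 37%, which flags the compound as non-specific, limit read from the data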;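 also: p53-null SaOS-2 cells with luciferase driven by a doxycycline-inducible promoter; compound on cells about two nights before reading with doxycycline added after day one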
A number is an active result. The list is not random: actives were taken first. Their share in the collection is about 5%.

Results for CCC(=O)c1ccc2c(c1)N(CCCN(C)C)c1ccccc1S2 ?
CSC inhib: inactive; UPR CHOP act: inactive; Mdm2-MdmX inh: 55; T cruzi repl: inactive; Beta cell apopt: inactive; UPR XBP1 act: inactive; Mdm2 MdmX conf: inactive

Results for CN(c1ccc(F)cc1)S(=O)(=O)c1ccc(Cl)c(C(=O)NCC(c2ccco2)N2CCCCC2)c1 (stereo not drawn) ?
UPR CHOP act: inactive; Mdm2-MdmX inh: inactive; UPR XBP1 act: inactive

How did Nc1c(-c2ccccc2)cnn1-c1cccc(Cl)c1 do in these assays?
CSC inhib: inactive; UPR CHOP act: inactive; Mdm2-MdmX inh: inactive; T cruzi repl: inactive; Beta cell apopt: inactive; UPR XBP1 act: inactive

Results for COc1ccc(-c2cc(=O)n(-c3ccc([N+](=O)[O-])cc3)[nH]2)cc1 ?
CSC inhib: 126; UPR CHOP act: inactive; Mdm2-MdmX inh: 55; T cruzi repl: inactive; Beta cell apopt: inactive; UPR XBP1 act: inactive; Mdm2 MdmX conf: inactive

What do the screens show for `CCCCCCc1cc2cc(C(=O)Nc3cccc(OC)c3)c(=O)oc2cc1O`?
UPR CHOP act: inactive; Mdm2-MdmX inh: 95; T cruzi repl: inactive; Beta cell apopt: 99; UPR XBP1 act: inactive; Mdm2 MdmX conf: inactive

Results for COc1ccc(NC(=O)[C@H](Cc2c[nH]c3ccccc23)NC(=O)[C@@H]2Cc3ccccc3CN2)cc1 ?
CSC inhib: inactive; UPR CHOP act: inactive; Mdm2-MdmX inh: 92.0; T cruzi repl: inactive; UPR XBP1 act: inactive; Mdm2 MdmX conf: 72.8; Full FLuc ctr: 38.6

Results for CCc1nc2ccccc2c(C(=O)O)c1C ?
CSC inhib: inactive; UPR CHOP act: inactive; Mdm2-MdmX inh: inactive; T cruzi repl: inactive; Beta cell apopt: inactive; UPR XBP1 act: inactive

How did O=C(Nc1nc(-c2ccccn2)cs1)Nc1ccc(F)cc1F do in these assays?
CSC inhib: inactive; UPR CHOP act: inactive; Mdm2-MdmX inh: 59; T cruzi repl: 55; Beta cell apopt: 77; UPR XBP1 act: inactive; Mdm2 MdmX conf: 44; Full FLuc ctr: 51

Results for CCNc1c(NS(=O)(=O)c2ccc(Cl)s2)c(=O)oc2ccccc12 ?
CSC inhib: inactive; UPR CHOP act: inactive; Mdm2-MdmX inh: inactive; T cruzi repl: inactive; Beta cell apopt: inactive; UPR XBP1 act: inactive

What do the screens show for `Cc1cccc(/C(N)=N/OC(=O)c2ccncc2)c1`?
CSC inhib: inactive; UPR CHOP act: inactive; Mdm2-MdmX inh: inactive; T cruzi repl: inactive; Beta cell apopt: inactive; UPR XBP1 act: inactive

How did O=C(NC1CCCC1)C(c1cccnc1)N(C(=O)c1ccco1)c1ccc(F)cc1 (stereo not drawn) do in these assays?
CSC inhib: inactive; UPR CHOP act: inactive; Mdm2-MdmX inh: inactive; T cruzi repl: inactive; Beta cell apopt: inactive; UPR XBP1 act: inactive

What do the screens show for `O=C(CCCCCn1c(=S)[nH]c2ccc(N3CCOCC3)cc2c1=O)NCCc1ccccc1`?
CSC inhib: inactive; UPR CHOP act: inactive; Mdm2-MdmX inh: 51; T cruzi repl: inactive; Beta cell apopt: inactive; UPR XBP1 act: inactive; Mdm2 MdmX conf: inactive

What do the screens show for `COc1ccc(C(=O)NNC2=C(C(=O)C(F)(F)F)CCC2)cc1`?
CSC inhib: inactive; UPR CHOP act: inactive; Mdm2-MdmX inh: 68.1; T cruzi repl: inactive; Beta cell apopt: inactive; UPR XBP1 act: inactive; Mdm2 MdmX conf: inactive; Full FLuc ctr: 97.1

Results for O=C(NNC(=O)[C@@H]1CCCC[C@@H]1C(=O)O)c1cccs1 ?
CSC inhib: inactive; UPR CHOP act: inactive; Mdm2-MdmX inh: inactive; T cruzi repl: inactive; Beta cell apopt: inactive; UPR XBP1 act: inactive

How did O=C(CSc1nc2nc(-c3cccs3)cc(C(F)(F)F)c2c(=O)[nH]1)Nc1ccc(F)c(F)c1 do in these assays?
CSC inhib: 104.1; UPR CHOP act: inactive; Mdm2-MdmX inh: 73.9; T cruzi repl: inactive; Beta cell apopt: inactive; UPR XBP1 act: inactive; Mdm2 MdmX conf: 46.4; Full FLuc ctr: 80.4

How did Cc1ccc(-c2csc3nc4c5ccccc5c(NCCCN(C)C)nn4c(=O)c23)cc1 do in these assays?
CSC inhib: inactive; UPR CHOP act: inactive; Mdm2-MdmX inh: 100.3; T cruzi repl: inactive; Beta cell apopt: inactive; UPR XBP1 act: inactive; Mdm2 MdmX conf: 50.3; Full FLuc ctr: 64.1

Results for Nc1ccc(C(=O)OCCCc2nc3cc4ccccc4cc3[nH]2)cc1 ?
CSC inhib: inactive; UPR CHOP act: inactive; Mdm2-MdmX inh: 65; T cruzi repl: inactive; Beta cell apopt: inactive; UPR XBP1 act: inactive; Mdm2 MdmX conf: inactive; Full FLuc ctr: 94

What do the screens show for `O=C(Nc1ccc(-c2nc3cc(Cl)ccc3c(=O)o2)cc1)c1ccco1`?
CSC inhib: inactive; UPR CHOP act: inactive; Mdm2-MdmX inh: inactive; T cruzi repl: inactive; Beta cell apopt: inactive; UPR XBP1 act: inactive

How did CC1=CC(C)(C)N2C(=O)C3(C(C#N)=C(N)Oc4cc(O)ccc43)c3c(C)c(C)cc1c32 (stereo not drawn) do in these assays?
CSC inhib: inactive; UPR CHOP act: inactive; Mdm2-MdmX inh: 68; T cruzi repl: inactive; Beta cell apopt: inactive; UPR XBP1 act: inactive; Mdm2 MdmX conf: 61; Full FLuc ctr: 48

How did N/C(Cc1ccc([N+](=O)[O-])cc1)=N\OC(=O)C(c1ccccc1)c1ccccc1 do in these assays?
CSC inhib: inactive; UPR CHOP act: inactive; Mdm2-MdmX inh: 70; T cruzi repl: inactive; Beta cell apopt: inactive; UPR XBP1 act: inactive; Mdm2 MdmX conf: 50; Full FLuc ctr: 79

How did Cc1cc(C)cc(N(CC(=O)NCCSc2ccccn2)S(=O)(=O)c2ccccc2)c1 do in these assays?
CSC inhib: inactive; UPR CHOP act: inactive; Mdm2-MdmX inh: inactive; T cruzi repl: inactive; Beta cell apopt: inactive; UPR XBP1 act: inactive

What do the screens show for `CCOC(=O)c1c(C)[nH]c(C(=O)CSc2nnc(-c3cccs3)n2Cc2ccccc2)c1C`?
CSC inhib: inactive; UPR CHOP act: inactive; Mdm2-MdmX inh: 65; T cruzi repl: inactive; Beta cell apopt: inactive; UPR XBP1 act: inactive; Mdm2 MdmX conf: 42; Full FLuc ctr: 40

What do the screens show for `COc1ccc(S(=O)(=O)N2c3ccc(F)cc3CCC2C)cc1` (stereo not drawn)?
CSC inhib: inactive; UPR CHOP act: inactive; Mdm2-MdmX inh: 59; T cruzi repl: inactive; UPR XBP1 act: inactive; Mdm2 MdmX conf: 63; Full FLuc ctr: 97

What do the screens show for `COc1ccc(/C=C/C(=O)c2ccccc2)c(OC)c1`?
CSC inhib: inactive; UPR CHOP act: inactive; Mdm2-MdmX inh: inactive; T cruzi repl: inactive; Beta cell apopt: inactive; UPR XBP1 act: inactive

How did CN1CCN(C(c2ccc(Cl)cc2)c2cc(Cl)c3cccnc3c2O)CC1 (stereo not drawn) do in these assays?
CSC inhib: inactive; UPR CHOP act: inactive; Mdm2-MdmX inh: 72.8; T cruzi repl: inactive; Beta cell apopt: inactive; UPR XBP1 act: inactive; Mdm2 MdmX conf: 71.5; Full FLuc ctr: 37.8

Screens as filed in PubChem BioAssay.
